Assay outcomes: PubChem BioAssay, several laboratories
A selection: hits, their analogues and other compounds. The true share with any hit is near 1.9%.
Arr AP2 block: blocks beta-arrestin peptide binding to AP2 adaptin; 340,000 tested, 0.31% active; AID 504490; inhibition, % at 10 µM; FITC-arrestin peptide / GST-AP2 beads, flow cytometry; AP2 beta2 appendage carries R879A mutation;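 active = inhibition above a set limit, near 3 SD of compounds lacking own fluorescence, cut at about 54% in these data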
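System: GST-AP2 R879A glutathione beads | Also added: FITC-arrestin peptide, 50 nM | Times: 12 min plus 1 h, RT | Signal: Bead flow cytometry, FITC channel | Buffer or medium: PBS with 0.05% Tween 20 and 0.1% BSA | Read-out basis: Percent drop in bead-associated FITC signal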
procasp3 activ: activates human procaspase-3; 330,000 tested, 0.11% active; activation, % at 8.5 µM; P42574; recombinant procaspase-3 D3A, Ac-DEVD-pNA absorbance 405 nm;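 active = activation above the mean of all tested compounds plus 3 SD, cut at about 21% in these data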
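Assay system: Autoprocessing-dead procaspase-3 D3A mutant enzyme; also added: Ac-DEVD-pNA; doses: one concentration, 8.5 µM nominal, 0.8% DMSO; times: 1 h compound preincubation, 2 h substrate hydrolysis at 25 °C; technique: 405 nm absorbance of p-nitroaniline, reads at 0 and 120 min; measure: % activation between DMSO and enzyme-spiked controls; repeats: single replicate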
proCasp7 act: counter-screen: procaspase-7 (human) activation; P55210; recombinant procaspase-7, Ac-DEVD-pNA absorbance 405 nm; D23A/D198A/D206A triple mutant, cannot self-cleave; scale: DMSO 0, 5 µM enzyme 100; 330,000 tested, 0.093% active; activation, % at 8.5 µM;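 active = percent activation above the screen-wide mean plus 3 SD, cut at about 25% in these data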
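Replicates: singlicate. Assay system: Procaspase-7 triple mutant (PC-7 D3A). Signal: 405 nm absorbance of p-nitroaniline. Times: 1 h preincubation, 2 h reaction. Buffer or medium: Zinc-free HEPES pH 7.4 with 300 mM NaCl, 0.01% Triton X-100. Also added: DEVD-pNA substrate. Benchmarks: DMSO wells as 0%, DMSO with 5 µM added PC-7 as 100%.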
PLCg1 inh: PLC-gamma1 (human) inhibition, primary screen; 370,000 tested, 0.84% active; inhibition, % at 12.2 µM; P19174; purified PLC-gamma1, fluorogenic substrate, fluorescence; in the data active = inhibition above about 9.5%
sPLA2-III inh: Blocks human group III sPLA2 activity | Q9NZ20 | QFRET BODIPY PC-A2 liposome hydrolysis, fluorescence | 370,000 tested, 0.56% active | inhibition, % at 12.2 µM;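 active = inhibition above mean plus 3 SD of compounds lying within the high and low control bounds, cut at about 19% in these data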
Target sequence (Q9NZ20 whole entry, looked up): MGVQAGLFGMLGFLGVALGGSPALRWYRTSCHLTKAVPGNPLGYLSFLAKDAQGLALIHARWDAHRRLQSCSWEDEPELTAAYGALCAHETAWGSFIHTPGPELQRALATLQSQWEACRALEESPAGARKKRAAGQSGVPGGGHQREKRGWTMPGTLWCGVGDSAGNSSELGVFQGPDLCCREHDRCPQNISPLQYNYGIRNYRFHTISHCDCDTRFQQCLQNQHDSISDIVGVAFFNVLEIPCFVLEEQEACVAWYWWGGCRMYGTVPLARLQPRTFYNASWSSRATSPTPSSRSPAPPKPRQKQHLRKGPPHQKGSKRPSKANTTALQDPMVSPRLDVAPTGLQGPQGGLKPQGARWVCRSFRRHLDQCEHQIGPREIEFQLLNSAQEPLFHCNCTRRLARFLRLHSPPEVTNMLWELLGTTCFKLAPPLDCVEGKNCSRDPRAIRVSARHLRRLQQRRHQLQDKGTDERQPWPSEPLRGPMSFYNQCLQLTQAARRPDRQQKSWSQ
PLC-beta3 inh: inhibitors of human phospholipase C beta3 | AID 720704 | Q01970 | inhibition, % at 12.2 µM | 370,000 tested, 0.18% active | Purified PLC-beta3, fluorogenic substrate, fluorescence; in the data active = inhibition above about 11%
proCasp7 act trip: counter-screen for procaspase-3 activators: activators of human procaspase-7; shares compounds with procasp3 activ; recombinant procaspase-7, Ac-DEVD-pNA absorbance; asp23/198/206-to-Ala mutant, cannot self-cleave; activation, % at 8.5 µM; 210 tested, under 10 active; AID 488941;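 active = mean activation above a set limit taken from an earlier procaspase-7 screen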
procasp3 conf: confirmation of human procaspase-3 activators | AID 488954 | shares compounds with procasp3 activ | 210 tested, 10% active | activation, % at 8.5 µM | recombinant PC-3 D3A, Ac-DEVD-pNA absorbance 405 nm; 100% is higher-enzyme control;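 active = mean activation above a set limit carried over from the earlier primary screen, cut at about 22% in these data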
PC3 D3A act: activates human procaspase-3, dual activator counter-screen. shares compounds with proCasp7 act. recombinant PC-3 D3A, Ac-DEVD-pNA absorbance 405 nm; aspartates 9, 28, 175 changed to alanine; 100% = enzyme control. activation, % at 8.5 µM. 290 tested, under 10 active. AID 493114;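 active = mean percent activation across triplicates above a set limit taken from the earlier primary procaspase-3 screen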
PC7 dual conf: procaspase-7 (human) activation, dual activator confirmation. shares compounds with proCasp7 act. recombinant procaspase-7, Ac-DEVD-pNA absorbance 405 nm; D23A/D198A/D206A mutant that cannot self-cleave. activation, % at 8.5 µM. 290 tested, under 10 active;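 active = mean activation above a set limit carried over from the earlier primary screen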
A number is an active result; 0 = inactive; - = not tested or not shown.

SMILES | Arr AP2 block | procasp3 activ | proCasp7 act | PLCg1 inh | sPLA2-III inh | PLC-beta3 inh | others
CN1c2ccc(Br)cc2[C@H]2NCC[C@H]2[C@H]1CO | - | - | - | 0 | 0 | 0
CC(C)(C)OC(=O)NCCCCC(N)[P+](=O)O (configuration not stated) | - | - | - | 0 | 0 | 0
CCCCn1c(N)c(C(=O)NCc2cccs2)c2nc3ccccc3nc21 | 0 | 46.4 | 0 | 0 | 0 | 0 | proCasp7 act trip=0;procasp3 conf=0
O=C(O)c1cc[c]([Hg][Cl])cc1 | 95.2 | 0 | 0 | - | - | -
CC[n+]1c(/C=C/N(C)c2ccccc2)sc2ccc(Cl)cc21 | 0 | 0 | 0 | 0 | 0 | 0
CCCOC(=O)c1c(N)n(Cc2cccs2)c2nc3ccccc3nc12 | 0 | 47.6 | 0 | 0 | 0 | 0 | proCasp7 act trip=0;procasp3 conf=0
CCOc1c(Cl)cc(CNCCc2c[nH]c3ccccc23)cc1OC | 0 | 0 | 0 | 0 | 0 | 0
O=C(NCCN1CCC2(CC1)C(=O)NCN2c1ccccc1)c1ccc(Cl)c(Cl)c1 | - | - | - | 0 | 0 | 0
Cc1ccc(-c2nc3ccccc3c(=O)n2-c2cccc(C)n2)cc1 | 0 | 44.4 | 0 | 0 | 0 | 0 | proCasp7 act trip=0;procasp3 conf=0
Nc1c(C(=O)NCc2ccco2)c2nc3ccccc3nc2n1Cc1ccccc1 | 0 | 0 | 45.8 | 0 | 0 | 0 | PC3 D3A act=0;PC7 dual conf=0
O=[N+]([O-])c1cc(S(=O)(=O)c2ccc(O)c([N+](=O)[O-])c2)ccc1O | 0 | 0 | 0 | 35.3 | 0 | 0
CCn1nc(/C=C/c2ccccc2)nc2c(=O)n(C)c(=O)nc1-2 | 0 | - | - | 42.6 | 0 | 0
O=C1CN=C(c2cccs2)c2c(sc3c2CCCC3)N1 | 0 | 0 | 0 | 0 | 0 | 0
COC(=O)C1=C(c2ccc(OCc3ccccc3)c(F)c2)C[C@@H]2CC[C@H]1N2C | - | - | - | 12.6 | 0 | 0
COc1ccccc1OCCCn1cc(C(=O)C2CC2)c2ccccc21 | 0 | 0 | 0 | 0 | 0 | 0
O=C(O)c1cccc2c1NC(C(=O)O)C1CC(Sc3ccccc3[N+](=O)[O-])C(Cl)C21 (configuration not stated) | 0 | 0 | 0 | 19.1 | 0 | 0
CCOc1cc(CNCCc2c[nH]c3ccccc23)cc(Cl)c1OCC | 0 | 0 | 0 | 11.9 | 0 | 11.8
COCCCn1c(N)c(C(=O)NCCC(C)C)c2nc3ccccc3nc21 | 0 | 31.8 | 0 | 0 | 0 | 0 | proCasp7 act trip=0;procasp3 conf=0
CC[n+]1c(/C=C/C=C/c2ccc(N(C)C)cc2)sc2ccccc21 | 0 | 39.1 | 0 | 0 | 37.1 | 0 | proCasp7 act trip=0;procasp3 conf=0
O=C(CN1C(=O)[C@@H](Cc2c[nH]c3ccccc23)N=C(c2ccccc2)c2ccccc21)NC1CCCCC1 | - | - | - | 0 | 0 | 0
Nc1ccc(Br)cc1 | 0 | - | - | 0 | 0 | 0
CCOC(=O)NC1CCc2cc(OC)c(OC)c(OC)c2-c2ccc(OC)c(=O)cc21 (configuration not stated) | 0 | - | - | 0 | 0 | 0
COC(=O)C(O)(c1c(C)[nH]n(-c2ccccc2)c1=O)C(F)(F)F (configuration not stated) | 0 | 0 | 0 | 0 | 0 | 0
Cc1cc(N=Nc2ccccc2C)ccc1N | 0 | 0 | 0 | 9.6 | 0 | 0
Cc1cc(C)cc(OCCOc2cccc(C=C3C(=O)NC(=O)NC3=O)c2)c1 | 0 | 0 | 0 | 0 | 0 | 0
